# Source: PubChem
# ARFGAP1 inh: inhibitors of rat ARFGAP1 GAP activity, primary screen, biochemical, fluorescence polarization, GDP tracer | ADP-ribosylation factor GTPase-activating protein 1 (Rattus norvegicus), Q62848 | Arfgap1-stimulated ARF1 GTP hydrolysis, GDP FP detection | inhibition, % at 16.5 µM | actives 0.26% (n = 360,000) | AID 651572, 2012;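 active = inhibition above a per-plate limit, mean inhibition of low control wells plus 3 SD, cut at about 25% in these data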
#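 system = rat Arfgap1 catalytic domain, aa 1-136 | technique = FP, GDP Alexa 633 tracer displaced from anti-GDP antibody, 620/688 nm | compound = one concentration, 16.5 µM, DMSO 1.26% | medium = HEPES-based buffer, pH 7.5 | timing = compound-enzyme preincubation 20 min, reaction 120 min, detection 60 min, 25 °C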
# Granule exo inh: LAMP-1 surface exposure blockers, TALL-104 cells – cell-based, flow cytometry, MLPCN library, primary screen; TALL-104 LAMP-1 surface exposure; cells stimulated with thapsigargin and PMA; actives 0.66% (n = 360,000); AID 651702, 2012; inhibition, % at 10 µM;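 active = inhibition above about 55%, limit read from the data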
# V-ATPase pH: regulators of yeast V-ATPase proton pumping, primary screen, pHLuorin cytosolic pH fluorescence; response, % at 10 µM; actives 0.37% (n = 350,000); S. cerevisiae; AID 504577, 2011; in the data active = response mostly above about 7.3%, no sharp cut-off; inactive = mostly below about 5.4%; note: actives read high
# ASAP1 GAP inh: inhibitors of human ASAP1 ArfGAP activity, primary screen, biochemical, fluorescence polarization | ASAP1-stimulated ARF1 GTP hydrolysis, GDP FP detection | actives 0.19% (n = 360,000) | Arf-GAP with SH3 domain, ANK repeat and PH domain-containing protein 1 (Homo sapiens), … | inhibition, % at 16.5 µM; in the data active = inhibition above about 25%
# CendR NRP1 mod: modulators of CendR peptide binding to NRP-1, primary screen, biochemical, fluorescence polarization, uHTS; Neuropilin-1 (Homo sapiens), O14786; FAM-RPARPAR peptide binding to NRP-1; inhibition, % at 25 µM; actives 0.85% (n = 360,000); AID 602438, 2012;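 active = inhibition or corrected inhibition above about 18%, plus a signal ratio from 0.5 to 1.5, limit read from the data, passing the limit was not always enough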
# Hits are given with their value; . = inactive; / = no result given. In the library only some 2.2% were active in any assay of this set; here they are far more common.
SMILES,ARFGAP1 inh,Granule exo inh,V-ATPase pH,ASAP1 GAP inh,CendR NRP1 mod
Cc1ccc(NC(=O)CNC(=O)c2cccc(Cl)c2)nc1,.,.,.,.,.
O=C(NCCC(F)(F)F)C1Cc2c(-c3ccc(Cl)cc3)ccnc2O1 (configuration not stated),.,.,/,.,27.0
O=C(Cc1cccs1)Nc1nc(-c2ccc(F)c(F)c2)cs1,.,.,.,.,.
COc1ccc(C2CC(=O)C(c3cccc(C)c3)=CN2Cc2ccccc2)cc1 (configuration not stated),.,/,/,.,/
CCOC(=O)C1(CCOc2ccccc2)CCN(Cc2cc(OC)c3c(c2)OCO3)CC1,.,.,.,.,.
O=C(C1CCCN(S(=O)(=O)c2ccccc2)C1)N1CCCc2ccccc21 (configuration not stated),.,.,.,.,.
CCn1c(C)cc(C(=O)CN2C(=O)c3ccccc3S2(=O)=O)c1C,.,.,.,.,.
CCOC1=C2[C@H](c3ccc(CC)cc3)N(S(=O)(=O)c3ccc(C)cc3)C[C@H]2n2c(=O)n(-c3ccccc3)c(=O)n2C1,.,.,/,.,.
CC1(c2nnc(Cc3ccccc3)o2)CC(c2cccc(Cl)c2)=NO1 (configuration not stated),.,.,.,.,27.5
COc1ccc(OC)c(C2=Nn3c(nnc3-c3ccncc3)SC2)c1,.,64,.,.,.
N#C/C(=C/c1ccc(N2CCCCCC2)o1)c1ccc(Cl)cc1,/,84,.,/,.
COc1cc(OC)cc(C(=O)N2CCCC(Nc3ccc(F)cc3)C2)c1 (configuration not stated),.,.,.,.,22
CC(C)CNc1oc(-c2ccccc2Cl)nc1C#N,.,.,.,.,26
Cc1nc(CSc2ccc(Cl)cc2)cs1,.,.,.,.,.
Cc1csc(NC(=O)CCC(=O)N(CC(=O)NC2CCCCC2)c2ccccc2)n1,.,.,.,.,.
O=C(Cc1ccccc1)N/N=C/c1cc(Br)c(Br)o1,.,.,.,27,.
CC1CCCN(c2cccc3c2S(=O)(=O)N(Cc2cccc(Cl)c2)[C@@H](C)[C@H](c2ccccc2)O3)C1 (some centres not stated),.,/,/,.,/
O=c1oc2c(-c3cccc(F)c3)cc(O)cc2s1,.,.,.,.,33
O=C(NCCc1ccc(Cl)cc1)C1CCN(S(=O)(=O)N2CCCC2)CC1,.,.,.,.,.
O=C(Cc1ccccc1)NN=Cc1ccccc1,.,.,.,.,.
Cc1cccc(C(CC(=O)NCCc2ccccc2)c2ccccc2)c1O (configuration not stated),.,.,.,.,21.1
O=C1/C(=C/c2ccncc2)Oc2cc(OS(=O)(=O)c3ccccc3)ccc21,.,.,.,.,.
COc1ccc(-c2csc3ncnc(N4CCN(c5ccc(OC)cc5)CC4)c23)cc1,.,.,.,.,.
CC(C)C[C@H]1CNC(=O)C(=O)N1C[C@H]1CCCN1C[C@H](CC(C)C)N1C[C@H](Cc2ccccc2)N(CCc2ccccc2)C(=O)C1=O,.,.,/,.,.
O=C(NCc1cccs1)c1ccc(Cl)c(S(=O)(=O)N2CCOCC2)c1,.,.,/,.,31
SMILES,ARFGAP1 inh,Granule exo inh,V-ATPase pH,ASAP1 GAP inh,CendR NRP1 mod
O=C1NC(Cc2cnc[nH]2)C(=O)N2CCCC12 (configuration not stated),.,/,/,.,/
COc1cc(/C=N/N=C2/C(=O)Nc3ccccc32)cc(OC)c1O,.,.,.,.,24.7
COC(=O)[C@@]1(Cc2ccc(F)cc2)[C@H]2c3cc(C(=O)N4CCCC4)n(CCc4c[nH]c5ccccc45)c3C[C@H]2CN1C(=O)c1ccccc1,.,.,/,.,.
Cc1cc(C)nc(Nc2nc(=O)c3ccccc3s2)n1,.,.,.,.,20.9
COc1ccccc1CNC(=O)CN(C)CC(=O)Nc1ccccc1Br,.,.,.,.,.
O=S(=O)(c1ccccc1)c1cnc2ccccc2c1,.,.,.,.,26
